We go through 15 molecules from ChEMBL document CHEMBL1146290, “Core exploration in optimization of chemokine receptor CCR4 antagonists” (Bioorg Med Chem Lett, 2007).

Active and inactive are the calls of the source. The calls are words filed in the database; no cut-off is given here.

Series [1] has as its target T1, C-C chemokine receptor type 4 (Homo sapiens, UniProt P51679).
T1 sequence (P51679 whole entry): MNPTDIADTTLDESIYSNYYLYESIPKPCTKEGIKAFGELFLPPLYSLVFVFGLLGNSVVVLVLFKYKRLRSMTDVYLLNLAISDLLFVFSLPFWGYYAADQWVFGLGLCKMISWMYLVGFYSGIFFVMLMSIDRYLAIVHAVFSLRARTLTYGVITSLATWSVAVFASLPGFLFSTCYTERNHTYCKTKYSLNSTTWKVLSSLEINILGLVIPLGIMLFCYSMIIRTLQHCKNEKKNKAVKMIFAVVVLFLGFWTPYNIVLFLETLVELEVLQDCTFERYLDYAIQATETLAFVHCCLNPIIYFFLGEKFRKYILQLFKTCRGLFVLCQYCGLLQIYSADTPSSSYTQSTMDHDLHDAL
Description: Displacement of [125I]MDC from human CCR4 expressed in HEK293 cells. In kind it is cell-based. (In general: Displacement assays read how much labelled ligand stays bound in the presence of the test substance.)

For series [2], the target named is T2, C-C chemokine receptor type 4 (Mus musculus) (UniProt P51680).
T2 sequence (whole entry): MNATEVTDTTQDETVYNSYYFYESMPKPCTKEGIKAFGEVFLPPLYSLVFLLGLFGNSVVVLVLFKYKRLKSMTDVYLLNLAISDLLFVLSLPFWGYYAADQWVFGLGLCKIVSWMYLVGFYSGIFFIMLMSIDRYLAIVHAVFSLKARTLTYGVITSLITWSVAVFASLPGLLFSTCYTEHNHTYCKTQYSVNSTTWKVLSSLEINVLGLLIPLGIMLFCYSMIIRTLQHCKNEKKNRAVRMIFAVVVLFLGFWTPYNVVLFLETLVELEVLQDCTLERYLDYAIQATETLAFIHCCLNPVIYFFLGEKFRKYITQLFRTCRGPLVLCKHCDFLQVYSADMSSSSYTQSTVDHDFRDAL
Put plainly: Inhibition of ovalbumin-induced eosinophil infiltration in BALB/c mouse allergic inflammation model at 5 mg/kg, po. In kind it is functional, organism-based. The arrangement: dose 5 mg/kg. In short, it runs like this:
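Mice previously immunized with ovalbumin; dexamethasone given orally at 5 mg/kg as reference control. Total leukocytes, total eosinophils and percent eosinophils counted in bronchoalveolar lavage fluid. Seven to eight mice per group; means ± SEM; significance versus vehicle group by ANOVA with Dunnett's test (p < 0.05).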

Series [3] concerns the target T2, C-C chemokine receptor type 4 (Mus musculus). Description: Inhibition of ovalbumin-induced eosinophil infiltration in sc dosed BALB/c mouse allergic inflammation model.
Series [4] shares this target. Put plainly: Inhibition of ovalbumin-induced eosinophil infiltration in BALB/c mouse allergic inflammation model at 30 mg/kg, sc.
Series [5] in a line: Metabolic stability in human microsomes. The format is ADME, Microsome.
A short description of series [6]: Toxicity in human immortalized hepatocytes. The format is cell-based, Hepatocyte.
Series [7] concerns the target CYP450 (isoform not stated) (Homo sapiens, UniProt P04798+P05177+P05181+P08684+P10632+P10635+P11509+P11712+P13584+P20813+P20815+P20853+P24462+P24903+P33260+P33261+P51589+P78329+P98187+Q02928+Q08477+Q16678+Q16696+Q5TCH4+Q6VVX0+Q7Z449+Q8TAV3+Q96SQ9+Q9HB55). Description: Inhibition of CYP450. In kind it is ADME.
The target of series [8] is T1, C-C chemokine receptor type 4. Put plainly: Antagonist activity at human CCR4 expressed in CEMS529 cells assessed as effect on calcium mobilization. The format is functional, cell-based. Background: Calcium assays in cells follow changes in intracellular calcium, usually with a dye or a luminescent sensor.
A short description of series [9]: Carcinogenicity in SOS chromotest. In kind it is ADME.

What is called IC50 is the concentration at which inhibition is half-maximal. Take `O=C([C@@H]1CCCN1)N1CCN(c2nc(NCc3ccc(Cl)cc3Cl)c3cccnc3n2)CC1`: in series [1], the IC50 stood at 80 nM. On to `CCN(CC)CCCC(C)Nc1nc(NCc2ccc(Cl)cc2Cl)c2c(ncn2CC)n1` (configuration not stated), for which the IC50 in [1] amounted to 1100 nM. For `CCN(CC)CCCC(C)Nc1nc(NCc2ccc(Cl)cc2Cl)c2cccnc2n1` (configuration not stated), in [1], the IC50 amounted to 140 nM. The molecule `CCN(CC)CCCC(C)Nc1nc(NCc2ccc(Cl)cc2Cl)c2ccccc2n1` (configuration not stated) gave an IC50 in series [1] of 500 nM. On to `C[C@@H]1C[C@H]2[C@@H]3CCC4=CC(=O)C=C[C@]4(C)[C@@]3(F)[C@@H](O)C[C@]2(C)[C@@]1(O)C(=O)CO`, for which the outcome in series [2] was Active. Take `CCN(CC)CCCC(C)Nc1nc(NC)nc(NCc2ccc(Cl)cc2Cl)n1` (configuration not stated): in series [1], the IC50 was 3600 nM. Molecule `CCN(CC)CCCC(C)Nc1nc(NCc2ccc(Cl)cc2Cl)nc2ccccc12` (configuration not stated) yielded an IC50 in series [1] of 1910 nM. On the same count and under the same terms, under `CCN(CC)CCCC(C)Nc1ncc2c(ncn2Cc2ccc(Cl)cc2Cl)n1` (configuration not stated) stands 830 nM.

In [1], `CCN(CC)CCCC(C)Nc1nc(NCc2ccc(Cl)cc2Cl)c2[nH]cnc2n1` (configuration not stated) had an IC50 of 4900 nM. For the molecule `CCN(CC)CCCC(C)Nc1nc(NCc2ccc(Cl)cc2Cl)nc2ncn(CC)c12` (configuration not stated), in series [1], the IC50 amounted to 2600 nM.

In [1], `CCN(CC)CCCC(C)Nc1nc(NCc2ccc(Cl)cc2Cl)nc2nc[nH]c12` (configuration not stated) registered an IC50 of 2100 nM.

In general, ED50 refers to the dose that gives a 50% effect, or the effect in half of the subjects. With `O=C([C@@H]1CCCCN1)N1CCN(c2nc(NCc3ccc(Cl)cc3Cl)c3cccnc3n2)CC1`, the ED50 in series [3] was 10 mg/kg. In addition, in series [4], the outcome was Active. In series [5], this molecule had a Stability of 0.003 nmol/mg/min.

In the case of `CCN(CC)C(C)CCCNc1nccc(NCc2ccc(Cl)cc2Cl)n1.N` (configuration not stated), the IC50 in [6] was more than 40000 nM; in series [7] it was more than 1000 nM; in series [1], 280 nM; in series [8] it was 800 nM. In series [5], this molecule yielded a Stability of 0.1 nmol/mg/min. Further, in series [9], the Activity entry is “Non-toxic”. The molecule `CCN(CC)CCCC(C)Nc1ncc2ncn(Cc3ccc(Cl)cc3Cl)c2n1` (configuration not stated) registered an IC50 in series [1] of 820 nM. Turning to `CCN(CC)CCCC(C)Nc1ccc2cnn(Cc3ccc(Cl)cc3Cl)c2n1` (configuration not stated), the IC50 in series [1] came out at 280 nM.
